Source: paper PMC5858725 (Biochemistry, 2017)
Where two headings read alike, the source gives them in different places.

Tests used:
opt-WT CYP3A4 [1] = molecular target: T1, opt-WT CYP3A4 (Homo sapiens, UniProt P08684); assay: Stopped flow ligand binding kinetics, opt-WT CYP3A4; conditions: for Percentage of absorbance change observed during the fast kinetic phase / Percentage of absorbance change observed during the slow kinetic phase: 40 μM ligand
WT CYP3A4 [2] = assay: Stopped flow ligand binding kinetics, WT CYP3A4; parameters: species or system human; conditions: for Percentage of absorbance change observed during the fast kinetic phase / Percentage of absorbance change observed during the slow kinetic phase: 40 μM ligand
opt-WT CYP3A4 [3] = molecular target: T1, opt-WT CYP3A4
WT CYP3A4 [4] = conditions: cited from earlier work
Cys-less CYP3A4 [5] = molecular target: T2, Cys-less CYP3A4 (Homo sapiens, UniProt P08684, C239T/C377A/C468S/C58A/C64M/C98A)
Cys-less CYP3A4 [6] = molecular target: T2, Cys-less CYP3A4; assay: Stopped flow ligand binding kinetics, Cys-less CYP3A4; conditions: for Percentage of absorbance change observed during the fast kinetic phase / Percentage of absorbance change observed during the slow kinetic phase: 40 μM ligand
Cys-less CYP3A4 [7] = molecular target: T2, Cys-less CYP3A4; assay: BFC O-debenzylase activity in reconstituted system with CPR; format: biochemical; conditions: 0.1–0.6 M phosphate pH 7.4, all studied conditions; relative to WT and opt-WT
In short: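 N-terminally truncated (Δ3–22) CYP3A4 carrying C58A/C64M/C98A/C239T/C377A/C468S, co-expressed with GroESL in E. coli C41(DE3). […] Lipid-free reconstitution with rat cytochrome P450 reductase. Substrate 7-benzyloxy(4-trifluoromethyl)coumarin, O-debenzylated to a fluorescent product that is read fluorimetrically.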

CPR = assay: Kinetics of CYP3A4 reduction with CPR; format: biochemical, rat; conditions: anaerobic
[8] = 2 μM CYP3A4 mixed with 40 μM ligand, 0.6 M phosphate pH 7.4
[9] = CO-saturated 0.1 M phosphate pH 7.4, 1 μM CYP3A4 and CPR, 30 μM MDZ, 100 μM NADPH

CC(C)C[C@H]1C(=O)N2CCC[C@H]2[C@]2(O)O[C@](NC(=O)[C@@H]3C=C4c5cccc6[nH]c(Br)c(c56)C[C@H]4N(C)C3)(C(C)C)C(=O)N12 [BEC, bromoergocryptine]
Percentage of absorbance change observed during the fast kinetic phase (opt-WT CYP3A4 [1]; 0.1 M phosphate pH 7.4): 49% | Percentage of absorbance change observed during the slow kinetic phase (opt-WT CYP3A4 [1]; 0.1 M phosphate pH 7.4): 51% | Percentage of absorbance change observed during the fast kinetic phase (WT CYP3A4 [2]; 0.1 M phosphate pH 7.4): 52% | Percentage of absorbance change observed during the slow kinetic phase (WT CYP3A4 [2]; 0.1 M phosphate pH 7.4): 48% | affinity lower than WT (from Ks) (opt-WT CYP3A4 [3]): 1.5–2 fold | Kd (opt-WT CYP3A4 [3]; pH 7.4): 770 ± 140 nM | Kd (WT CYP3A4 [4]; read-out: Equilibrium Titrations, Ks, determined previously): 300 nM | affinity lower than WT (from Ks) (Cys-less CYP3A4 [5]): 1.5–2 fold | Kd (Cys-less CYP3A4 [5]; pH 7.4): 450 ± 60 nM | Percentage of absorbance change observed during the fast kinetic phase (Cys-less CYP3A4 [6]; 0.1 M phosphate pH 7.4): 54% | Percentage of absorbance change observed during the slow kinetic phase (Cys-less CYP3A4 [6]; 0.1 M phosphate pH 7.4): 46%

O=c1cc(C(F)(F)F)c2ccc(OCc3ccccc3)cc2o1 [BFC, 7-benzyloxy-(4-trifluoromethyl)coumarin]
BFC oxidation (debenzylation) by Cys-less CYP3A4, faster than WT and opt-WT (Cys-less CYP3A4 [7]): 6–8 fold

Cc1ncc2n1-c1ccc(Cl)cc1C(c1ccccc1F)=NC2 [MDZ, midazolam]
Ligand Binding Kinetics, kfast (opt-WT CYP3A4 [1]; [8]): 0.26 ± 0.03 s⁻¹ | Ligand Binding Kinetics, kslow (opt-WT CYP3A4 [1]; [8]): 0.027 ± 0.004 s⁻¹ | Percentage of absorbance change observed during the fast kinetic phase (opt-WT CYP3A4 [1]; 0.1 M phosphate pH 7.4): 43% | Percentage of absorbance change observed during the slow kinetic phase (opt-WT CYP3A4 [1]; 0.1 M phosphate pH 7.4): 57% | Percentage of absorbance change observed during the fast kinetic phase (opt-WT CYP3A4 [1]; 0.6 M phosphate pH 7.4): 49% | Percentage of absorbance change observed during the slow kinetic phase (opt-WT CYP3A4 [1]; 0.6 M phosphate pH 7.4): 51% | Ligand Binding Kinetics, kfast (WT CYP3A4 [2]; [8]): 3.4 ± 0.3 s⁻¹ | Ligand Binding Kinetics, kslow (WT CYP3A4 [2]; [8]): 0.23 ± 0.04 s⁻¹ | Percentage of absorbance change observed during the fast kinetic phase (WT CYP3A4 [2]; 0.1 M phosphate pH 7.4): 70% | Percentage of absorbance change observed during the slow kinetic phase (WT CYP3A4 [2]; 0.1 M phosphate pH 7.4): 30% | Percentage of absorbance change observed during the fast kinetic phase (WT CYP3A4 [2]; 0.6 M phosphate pH 7.4): 82% | Percentage of absorbance change observed during the slow kinetic phase (WT CYP3A4 [2]; 0.6 M phosphate pH 7.4): 18% | Kd (WT CYP3A4 [4]; read-out: Equilibrium Titrations, Ks, 0.1 M phosphate, determined previously): 4800 nM | Kd (WT CYP3A4 [4]; read-out: Equilibrium Titrations, Ks, 0.6 M phosphate, determined previously): 1800 nM | Ligand Binding Kinetics, kfast (Cys-less CYP3A4 [6]; [8]): 0.27 ± 0.02 s⁻¹ | Ligand Binding Kinetics, kslow (Cys-less CYP3A4 [6]; [8]): 0.036 ± 0.003 s⁻¹ | Percentage of absorbance change observed during the fast kinetic phase (Cys-less CYP3A4 [6]; 0.1 M phosphate pH 7.4): 40% | Percentage of absorbance change observed during the slow kinetic phase (Cys-less CYP3A4 [6]; 0.1 M phosphate pH 7.4): 60% | Percentage of absorbance change observed during the fast kinetic phase (Cys-less CYP3A4 [6]; 0.6 M phosphate pH 7.4): 43% | Percentage of absorbance change observed during the slow kinetic phase (Cys-less CYP3A4 [6]; 0.6 M phosphate pH 7.4): 57%

CC(C)c1nc(CN(C)C(=O)N[C@H](C(=O)N[C@@H](Cc2ccccc2)C[C@H](O)[C@H](Cc2ccccc2)NC(=O)OCc2cncs2)C(C)C)cs1 [RIT, ritonavir]
Percentage of absorbance change observed during the fast kinetic phase (WT CYP3A4 [2]; 0.1 M phosphate pH 7.4): 70% | Percentage of absorbance change observed during the slow kinetic phase (WT CYP3A4 [2]; 0.1 M phosphate pH 7.4): 30%

B1: Cys-less: C58A/C64M/C98A/C239T/C377A/C468S variant of CYP3A4 from codon-optimized synthetic gene (protein, UniProt P08684 2-503, looked up, variant C58A C64M C98A C239T C377A C468S)
Cytochrome P450 3A4: ALIPDLAMETWLLLAVSLVLLYLYGTHSHGLFKKLGIPGPTPLPFLGNILSYHKGFAMFDMEMHKKYGKVWGFYDGQQPVLAITDPDMIKTVLVKEAYSVFTNRRPFGPVGFMKSAISIAEDEEWKRLRSLLSPTFTSGKLKEMVPIIAQYGDVLVRNLRREAETGKPVTLKDVFGAYSMDVITSTSFGVNIDSLNNPQDPFVENTKKLLRFDFLDPFFLSITVFPFLIPILEVLNITVFPREVTNFLRKSVKRMKESRLEDTQKHRVDFLQLMIDSQNSKETESHKALSDLELVAQSIIFIFAGYETTSSVLSFIMYELATHPDVQQKLQEEIDAVLPNKAPPTYDTVLQMEYLDMVVNETLRLFPIAMRLERVAKKDVEINGMFIPKGVVVMIPSYALHRDPKYWTEPEKFLPERFSKKNKDNIDPYIYTPFGSGPRNCIGMRFALMNMKLALIRVLQNFSFKPSKETQIPLKLSLGGLLQPEKPVVLKVESRDGTVSGA
modifications: Δ3–22 truncation
First Electron Transfer from CPR, kfast (CPR; [9]): 1.22 ± 0.03 min⁻¹ | First Electron Transfer from CPR, kslow (CPR; [9]): 0.22 ± 0.02 min⁻¹ | First Electron Transfer from CPR, percentage of absorbance change in the fast phase (CPR; CO-saturated 0.1 M phosphate pH 7.4, 30 μM MDZ): 64%
